Data on 64 compounds can be found in ChEMBL document CHEMBL1177728, “Discovery and optimization of boronic acid based inhibitors of autotaxin” (J Med Chem, 2010).

Broadly, the residual activity is the signal under treatment as a percentage of the control signal. By IC50 is commonly meant the concentration at which inhibition is half-maximal. Usually inhibition stands for the percentage by which the read-out fell short of the control.

Molecules are shown by their SMILES.

The target of the first assay is T1, Autotaxin (Homo sapiens, UniProt Q13822). As to the kind of experiment: Inhibition of 6x-histidine-tagged human recombinant ATX expressed in HEK293 cells assessed as residual activity using bisP-nitrophenyl phosphate as a substrate; values are per cent of control.
Conditions: not given; call rule not given here
As to `COc1cc(/C=C2\SC(=O)N(Cc3ccc(F)cc3)C2=O)ccc1OCc1ccccc1`, the residual activity was determined as 12%. As for `O=C1S/C(=C\c2ccc(OCc3ccccc3)cc2)C(=O)N1Cc1ccccc1`, the residual activity worked out at 32%.

With `COC(=O)c1ccc(COc2ccc(/C=C3\SC(=O)N(Cc4ccccc4)C3=O)cc2OC)cc1`, the residual activity is 24%. On to `COC(=O)c1ccc(COc2ccc(/C=C3\SC(=O)N(Cc4ccc([N+](=O)[O-])cc4)C3=O)cc2OC)cc1`, for which the residual activity came to 31%. For the compound `O=C1S/C(=C\c2ccc(OCc3ccccc3)cc2)C(=O)N1Cc1ccc(F)cc1`, the residual activity is 37%.

In a further assay the target is T1, Autotaxin. In words: Inhibition of 6x-histidine-tagged human recombinant ATX expressed in HEK293 cells assessed as residual enzyme activity by lysophosphatidulcholine release assay.
Conditions: not given
The class given is cell-based. The method in brief: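 Residual activity in the LPC (18:1) choline release assay with purified His-tagged ATX (~40 nM), pH 7.4 Tris with 0.01% Triton X-100, 3 h at 37 C. Inhibitor titrated at 10 concentrations, 0.01–30 μM. Choline detected at 405 nm via choline oxidase/HRP/ABTS.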
`O=C(O)c1ccc(COc2ccc(/C=C3\SC(=O)N(Cc4ccc(F)cc4)C3=O)cc2)cc1`: the Activity is 40%.

The next assay concerns the target T1, Autotaxin. In words: Inhibition of 6x-histidine-tagged human recombinant ATX expressed in HEK293 cells assessed as lysophosphatidulcholine release. The class given is cell-based.
Conditions: not given
In short, it runs like this: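 LPC (18:1) choline release: ATX (~40 nM) secreted by transfected HEK293 cells into serum-free medium, TALON-purified, in 50 mM Tris-HCl pH 7.4 with 0.01% Triton X-100. Substrate added as 80 μM LPC with 10 mM MgCl2 and CaCl2, 3 h at 37 C.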
Regarding `O=C1S/C(=C\c2ccc(OCc3cccc(B(O)O)c3)cc2)C(=O)N1Cc1ccc(F)cc1`, the IC50 was 0.0283 µM. Turning to `O=C1S/C(=C\c2cccc(OCc3ccccc3B(O)O)c2)C(=O)N1Cc1ccc(F)cc1`, the IC50 is over 5 µM. With `O=C1S/C(=C\c2cccc(OCc3cccc(B(O)O)c3)c2)C(=O)N1Cc1ccc(F)cc1`, the half-inhibitory concentration (IC50) amounted to 0.0119 µM. Still for that read-out and setting: with `O=C1S/C(=C\c2ccc(OCc3ccccc3B(O)O)cc2)C(=O)N1Cc1ccc(F)cc1` the figure was over 5 µM. For `O=C(O)c1ccc(COc2ccc(/C=C3\SC(=O)N(Cc4ccc(F)cc4)C3=O)cc2)cc1`, the IC50 amounted to 1.63 µM. On the same count and under the same terms, for `O=C1S/C(=C\c2cccc(OCc3ccc(B(O)O)cc3)c2)C(=O)N1Cc1ccc(F)cc1` the value was 0.0296 µM.

For another assay, the target named is T1, Autotaxin. In words: Inhibition of 6x-histidine-tagged human recombinant ATX expressed in HEK293 cells using bisP-nitrophenyl phosphate as a substrate. Type of assay: cell-based. As to conditions: hek293.
Take `CC(C)(C)c1ccc(CN2C(=O)S/C(=C\c3ccccc3)C2=O)cc1`: the IC50 entry was “Not Active”. The same measure, in the same setting: with `O=C1S/C(=C\c2ccccc2)C(=O)N1Cc1ccc([N+](=O)[O-])cc1` the entry was “Not Active”. On the same count and under the same terms, with `COc1cc(/C=C2\SC(=O)N(Cc3ccc(C(C)(C)C)cc3)C2=O)ccc1OCc1ccccc1` the entry was “Not Active”.

Still in this assay, the particulars now being: read-out: IC50.
With `COc1cc(/C=C2\SC(=O)N(Cc3ccc(F)cc3)C2=O)ccc1OCc1ccccc1`, the IC50 amounted to 5.87 µM. In the case of `O=C1S/C(=C\c2ccccc2)C(=O)N1Cc1ccccc1`, the half-inhibitory concentration (IC50) is over 100 µM. On the same count and under the same terms, for `COc1cc(/C=C2\SC(=O)N(Cc3ccccc3)C2=O)ccc1OCc1ccccc1` the value was 100 µM; for `O=C1S/C(=C\c2ccc(OCc3ccccc3)cc2)C(=O)N1Cc1ccccc1`, 2.69 µM. The same measure, in the same setting: with `O=C1S/C(=C\c2ccc(OCc3ccccc3)cc2)C(=O)N1Cc1ccc([N+](=O)[O-])cc1` the figure was over 100 µM; with `COc1cc(/C=C2\SC(=O)N(Cc3ccc([N+](=O)[O-])cc3)C2=O)ccc1OCc1ccccc1`, over 100 µM. As for `COC(=O)c1ccc(COc2ccc(/C=C3\SC(=O)N(Cc4ccccc4)C3=O)cc2OC)cc1`, the IC50 came out at 2.69 µM. As for `COC(=O)c1ccc(COc2ccc(/C=C3\SC(=O)N(Cc4ccc([N+](=O)[O-])cc4)C3=O)cc2OC)cc1`, the concentration for half-maximal inhibition (IC50) was 60.9 µM. Turning to `COC(=O)c1ccc(COc2ccc(/C=C3\SC(=O)N(Cc4ccc(F)cc4)C3=O)cc2OC)cc1`, the half-inhibitory concentration (IC50) was over 100 µM. Consider `O=C1S/C(=C\c2ccc(OCc3ccccc3)cc2)C(=O)N1Cc1ccc(F)cc1`, for which the IC50 was determined as 0.7 µM.

As to `CC(C)(C)c1ccc(CN2C(=O)S/C(=C\c3ccc(OCc4ccccc4)cc3)C2=O)cc1`, the IC50 is over 100 µM.

With `COC(=O)c1ccc(COc2ccc(/C=C3\SC(=O)N(Cc4ccc(C(C)(C)C)cc4)C3=O)cc2OC)cc1`, the IC50 was over 100 µM. With `O=C1S/C(=C\c2ccccc2)C(=O)N1Cc1ccc(F)cc1`, the IC50 was over 100 µM.

A further assay addresses T1, Autotaxin. As to the kind of experiment: Inhibition of 6x-histidine-tagged human recombinant ATX expressed in HEK293 cells assessed as lysophosphatidulcholine release at 5 uM. The class given is cell-based.
Conditions: not given
In short, it runs like this: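 LPC (18:1) choline release: ATX (~40 nM) secreted by transfected HEK293 cells into serum-free medium, TALON-purified, in 50 mM Tris-HCl pH 7.4 with 0.01% Triton X-100. Substrate added as 80 μM LPC with 10 mM MgCl2 and CaCl2, 3 h at 37 C. Choline read at 405 nm by choline oxidase/HRP/ABTS with compound-absorbance correction. IC50 over 10 concentrations (0.01–30 μM); inhibition at 5 μM final.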
`C=CCN1C(=O)S/C(=C\c2ccc(OCc3ccc(C(=O)O)cc3)c(OC)c2)C1=O`: the inhibition was 19%.

Consider `O=C1S/C(=C\c2ccc(OCc3cccc(B(O)O)c3)cc2)C(=O)N1Cc1ccc(F)cc1`, for which the inhibition stood at 99%. Turning to `COc1cc(/C=C2\SC(=O)N(Cc3ccc(C(=O)O)cc3)C2=O)ccc1OCc1ccc(C(=O)O)cc1`, the inhibition stood at 49%. On to `COc1cc(/C=C2/SC(=O)N(Cc3c(F)c(F)c(F)c(F)c3F)C2=O)ccc1OCc1ccc(C(=O)O)cc1`, for which the inhibition is 10%. The same measure, in the same setting: for `COc1cc(/C=C2\SC(=O)N(Cc3ccc(Cl)cc3)C2=O)ccc1OCc1ccc(C(=O)O)cc1` the value was 57%; for `COc1cc(/C=C2\SC(=O)N(CC(=O)c3ccc(Br)cc3)C2=O)ccc1OCc1ccc(C(=O)O)cc1`, 23%. With `COc1cc(/C=C2\SC(=O)N(Cc3ccccc3C#N)C2=O)ccc1OCc1ccc(C(=O)O)cc1`, the inhibition was 17%.

Turning to `COc1cc(/C=C2\SC(=O)N(C(C)c3ccccc3)C2=O)ccc1OCc1ccc(C(=O)O)cc1` (stereo not given), the inhibition was 5%. With `COc1cc(/C=C2\SC(=O)N(Cc3ccncc3)C2=O)ccc1OCc1ccc(C(=O)O)cc1`, the inhibition worked out at 13%. `COc1cc(/C=C2\SC(=O)N(Cc3ccccn3)C2=O)ccc1OCc1ccc(C(=O)O)cc1`: the inhibition came to 10%. Turning to `O=C1S/C(=C\c2cccc(OCc3ccccc3B(O)O)c2)C(=O)N1Cc1ccc(F)cc1`, the inhibition turned out to be 11%. `COc1cc(/C=C2\SC(=O)N(CC(=O)c3ccc([N+](=O)[O-])cc3)C2=O)ccc1OCc1ccc(C(=O)O)cc1`: the inhibition turned out to be 17%.

For the compound `COC(=O)c1cccc(CN2C(=O)S/C(=C\c3ccc(OCc4ccc(C(=O)O)cc4)c(OC)c3)C2=O)c1`, the inhibition amounted to 30%. For `COc1cc(/C=C2\SC(=O)N(Cc3cccc(Cl)c3)C2=O)ccc1OCc1ccc(C(=O)O)cc1`, the inhibition is 29%.

Turning to `COc1cccc(CN2C(=O)S/C(=C\c3ccc(OCc4ccc(C(=O)O)cc4)c(OC)c3)C2=O)c1`, the inhibition is 20%.

Take `COc1cc(/C=C2\SC(=O)N(CCN3C(=O)c4ccccc4C3=O)C2=O)ccc1OCc1ccc(C(=O)O)cc1`: the inhibition amounted to 0%. Same read-out and setting: with `COc1cc(/C=C2\SC(=O)N(Cc3ccc(CC(=O)O)cc3)C2=O)ccc1OCc1ccc(C(=O)O)cc1` the figure was 42%; with `COc1cc(/C=C2\SC(=O)N(Cc3ccccc3C(F)(F)F)C2=O)ccc1OCc1ccc(C(=O)O)cc1`, 28%. On the same count and under the same terms, for `COC(=O)c1ccc(CN2C(=O)S/C(=C\c3ccc(OCc4ccc(C(=O)O)cc4)c(OC)c3)C2=O)cc1` the value was 31%. Turning to `COc1cc(/C=C2/SC(=O)N(Cc3c(Cl)cccc3Cl)C2=O)ccc1OCc1ccc(C(=O)O)cc1`, the inhibition is 38%. Consider `O=C1S/C(=C\c2cccc(OCc3cccc(B(O)O)c3)c2)C(=O)N1Cc1ccc(F)cc1`, for which the inhibition amounted to 100%. `COc1ccc(CN2C(=O)S/C(=C\c3ccc(OCc4ccc(C(=O)O)cc4)c(OC)c3)C2=O)cc1`: the inhibition was 11%. As for `CCCCCN1C(=O)S/C(=C\c2ccc(OCc3ccc(C(=O)O)cc3)c(OC)c2)C1=O`, the inhibition amounted to 15%. Turning to `COc1cc(/C=C2\SC(=O)N(Cc3ccc(C)cc3)C2=O)ccc1OCc1ccc(C(=O)O)cc1`, the inhibition was found to be 11%. Take `COc1cc(/C=C2\SC(=O)N(Cc3cccnc3)C2=O)ccc1OCc1ccc(C(=O)O)cc1`: the inhibition was 17%. On to `COc1cc(/C=C2\SC(=O)N(Cc3cccc([N+](=O)[O-])c3)C2=O)ccc1OCc1ccc(C(=O)O)cc1`, for which the inhibition was 48%.

Regarding `COc1cc(/C=C2\SC(=O)N(Cc3cccc(C#N)c3)C2=O)ccc1OCc1ccc(C(=O)O)cc1`, the inhibition worked out at 44%.

For `COc1cc(/C=C2\SC(=O)N(Cc3ccccc3[N+](=O)[O-])C2=O)ccc1OCc1ccc(C(=O)O)cc1`, the inhibition is 38%.

With `O=C1S/C(=C\c2ccc(OCc3ccccc3B(O)O)cc2)C(=O)N1Cc1ccc(F)cc1`, the inhibition came out at 36%.

For the compound `COc1cc(/C=C2\SC(=O)N(C(c3ccccc3)c3ccccc3)C2=O)ccc1OCc1ccc(C(=O)O)cc1`, the inhibition came out at 4%. As for `COc1cc(/C=C2\SC(=O)N(CC(=O)c3ccc(Cl)cc3)C2=O)ccc1OCc1ccc(C(=O)O)cc1`, the inhibition is 35%.

As for `COc1cc(/C=C2\SC(=O)N(Cc3ccccc3Cl)C2=O)ccc1OCc1ccc(C(=O)O)cc1`, the inhibition was 57%. On to `COc1cc(/C=C2\SC(=O)N(Cc3ccc(C(F)(F)F)cc3)C2=O)ccc1OCc1ccc(C(=O)O)cc1`, for which the inhibition is 32%. Take `COc1cc(/C=C2\SC(=O)N(Cc3ccccc3Br)C2=O)ccc1OCc1ccc(C(=O)O)cc1`: the inhibition came to 72%. For the compound `COc1cc(/C=C2\SC(=O)N(Cc3ccc(Br)cc3)C2=O)ccc1OCc1ccc(C(=O)O)cc1`, the inhibition is 23%. With `COc1cc(/C=C2\SC(=O)N(Cc3cccc4ccccc34)C2=O)ccc1OCc1ccc(C(=O)O)cc1`, the inhibition stood at 13%. For the compound `COc1cc(/C=C2\SC(=O)N(Cc3ccc(C(=O)O)cc3[N+](=O)[O-])C2=O)ccc1OCc1ccc(C(=O)O)cc1`, the inhibition amounted to 31%. In the case of `COc1cc(/C=C2\SC(=O)N(Cc3ccc(F)cc3C(F)(F)F)C2=O)ccc1OCc1ccc(C(=O)O)cc1`, the inhibition is 13%. For `COc1cc(/C=C2\SC(=O)N(Cc3ccc(F)cc3Br)C2=O)ccc1OCc1ccc(C(=O)O)cc1`, the inhibition is 51%. For the compound `O=C1S/C(=C\c2ccc(OCc3ccc(B(O)O)cc3)cc2)C(=O)N1Cc1ccc(F)cc1`, the inhibition was found to be 99%.

Regarding `COc1cc(/C=C2\SC(=O)N(Cc3cccc(Br)c3)C2=O)ccc1OCc1ccc(C(=O)O)cc1`, the inhibition turned out to be 26%. In the case of `COc1cc(/C=C2\SC(=O)N(Cc3ccccc3F)C2=O)ccc1OCc1ccc(C(=O)O)cc1`, the inhibition is 41%. Still for that read-out and setting: for `COc1cc(/C=C2\SC(=O)N(Cc3cccc(C(F)(F)F)c3)C2=O)ccc1OCc1ccc(C(=O)O)cc1` the value was 46%; for `COc1cc(/C=C2\SC(=O)N(Cc3cccc(F)c3)C2=O)ccc1OCc1ccc(C(=O)O)cc1`, 64%. For the compound `COc1cc(/C=C2\SC(=O)N(Cc3ccc(C#N)cc3)C2=O)ccc1OCc1ccc(C(=O)O)cc1`, the inhibition was 21%. As to `COc1cc(/C=C2\SC(=O)N(Cc3ccc(OC(F)(F)F)cc3)C2=O)ccc1OCc1ccc(C(=O)O)cc1`, the inhibition was determined as 12%. With `O=C1S/C(=C\c2cccc(OCc3ccc(B(O)O)cc3)c2)C(=O)N1Cc1ccc(F)cc1`, the inhibition came to 100%.
